From the RNAGym collection of RNA variant scans (doi:10.1126/science.aae0568)
This sample holds only a part of the variants without activity.

B1: tRNA (parent)
chain: GUUCCGUUGGCGUAAUGGUAACGCGUCUCCCUCCUAAGGAGAAGACUGCGGGUUCGAGUCCCGUACGGAACG

Variants of: B1
Assay: yeast fitness relative to wild type (ratio to wild type); higher = fitter; tRNA-Arg(CCU), competitive growth, 37 C, YPD
Outline: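 Start and end populations of a pooled competition were compared by 100-nucleotide paired-end sequencing of gene amplicons. The Saccharomyces cerevisiae strains carried tRNA-Arg(CCU) gene variants at the native genomic locus, synthesised with a 3% per-site mutation rate at 69 sites, and competed in YPD at 37°C for 24 hours in six parallel replicates. Darwinian fitness relative to wild type was based on the change in genotype frequencies. Genotypes required ≥ 100 starting reads, and estimates < 0.5 were set to 0.5.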

Row | Variant | yeast fitness
1 | C22G C27G C31G C60U | ≤ 0.5
2 | C22G C27G C31G G48A C61G A69U | ≤ 0.5
3 | C22G C27G C31G G56A C61G A69U | ≤ 0.5
4 | C22G C27G U54C C66U | ≤ 0.5
5 | C22G C27U A43G | 0.623
6 | C22G C27U A70U | 0.678
7 | C22G C27U C30U A37G A43U G67A | ≤ 0.5
8 | C22G C27U C33A A36C A43G C55G | ≤ 0.5
9 | C22G C27U C66U | 0.701
10 | C22G C27U U59A | 0.571
11 | C22G C29A A37U C49A | ≤ 0.5
12 | C22G C29G | 0.546
13 | C22G C29G A42C A45C C61G A69U | ≤ 0.5
14 | C22G C29G C33U | ≤ 0.5
15 | C22G C29G C33U A42G G50A C66U | ≤ 0.5
16 | C22G C29G C46U | 0.568
17 | C22G C29G C46U C66U | ≤ 0.5
18 | C22G C29G C62U | ≤ 0.5
19 | C22G C29G G44C G56A A57G | 0.515
20 | C22G C29G G63A | ≤ 0.5
21 | C22G C29U | 0.838
22 | C22G C29U C31A A65G | ≤ 0.5
23 | C22G C30A A45G | ≤ 0.5
24 | C22G C30A C49A A69U | ≤ 0.5

Row | Variant | yeast fitness
25 | C22G C30A C61U | 0.545
26 | C22G C30A C66A | ≤ 0.5
27 | C22G C30G A70U | 0.601
28 | C22G C30G C55A U64C | 0.581
29 | C22G C30G G50A A57U | ≤ 0.5
30 | C22G C30G G50A A57U A70G | ≤ 0.5
31 | C22G C30G G68A | ≤ 0.5
32 | C22G C30G U47C A70U | ≤ 0.5
33 | C22G C30G U47C U54C | ≤ 0.5
34 | C22G C30G U59A | ≤ 0.5
35 | C22G C30U A37G A43U | 0.549
36 | C22G C30U A37G A43U G68U | ≤ 0.5
37 | C22G C31A A36G C49G G63C A69U | 0.543
38 | C22G C31A A43G A57C A65U | ≤ 0.5
39 | C22G C31A C49G G63C A69U | 0.603
40 | C22G C31G A36G | 0.646
41 | C22G C31G A57C A69C | ≤ 0.5
42 | C22G C31G U53A | ≤ 0.5
43 | C22G C31G U54A C61G A69C | ≤ 0.5
44 | C22G C31G U54G | 0.595
45 | C22G C31U C49U | 0.989
46 | C22G C31U C62U A65U | ≤ 0.5
47 | C22G C31U G39A | 0.636
48 | C22G C33A A36C A43G C55G | 0.595

Row | Variant | yeast fitness
49 | C22G C33A A36C A43U C55G | ≤ 0.5
50 | C22G C33U | 0.713
51 | C22G C33U A40U U59A | 0.514
52 | C22G C34A C49A | 0.818
53 | C22G C34A C66A | 0.703
54 | C22G C34A U53C | 0.543
55 | C22G C34G A43U C49A | ≤ 0.5
56 | C22G C34G A70C | 0.608
57 | C22G C34G C61G | ≤ 0.5
58 | C22G C34G C61G A69G | ≤ 0.5
59 | C22G C34G U35A A36U C55U | ≤ 0.5
60 | C22G C34U C46A C62U | 0.611
61 | C22G C34U C60U C62U A70C | ≤ 0.5
62 | C22G C34U C66U | ≤ 0.5
63 | C22G C46A | 1.03
64 | C22G C46A C49U G68A | ≤ 0.5
65 | C22G C46A C62U | 1.04
66 | C22G C46A G48A A57U C60A | 0.576
67 | C22G C46G | 0.974
68 | C22G C46U C66G | ≤ 0.5
69 | C22G C49A | 0.682
70 | C22G C49A G56C G58C C60G | 0.605
71 | C22G C49G | 0.664
72 | C22G C49G A69U | 0.634

Row | Variant | yeast fitness
73 | C22G C49G U64G A65G A70U | ≤ 0.5
74 | C22G C49U | 0.986
75 | C22G C49U A57C | 0.594
76 | C22G C49U C61A | 0.69
77 | C22G C55A C60A | ≤ 0.5
78 | C22G C55G G63C | 0.572
79 | C22G C60G C62U | ≤ 0.5
80 | C22G C60G C66A | ≤ 0.5
81 | C22G C61A | 0.623
82 | C22G C61A A69U | 0.573
83 | C22G C61U | 0.841
84 | C22G C62U | 0.879
85 | C22G C62U G68C | ≤ 0.5
86 | C22G G23A C30G A65C | 0.535
87 | C22G G23A C46U A57G | ≤ 0.5
88 | C22G G23C | 0.779
89 | C22G G23U | 0.73
90 | C22G G25A | 0.993
91 | C22G G25A U53C | ≤ 0.5
92 | C22G G25C | 0.977
93 | C22G G25C A43G | 0.584
94 | C22G G25C C61G | 0.659
95 | C22G G38A U47C | ≤ 0.5
96 | C22G G38C | 0.775

Row | Variant | yeast fitness
97 | C22G G39A A42U A57C | ≤ 0.5
98 | C22G G39C A43U G44A U47C G58C | ≤ 0.5
99 | C22G G39C G50C | ≤ 0.5
100 | C22G G39C U59G C66U | 0.504
101 | C22G G41A G50U C62A G63C | ≤ 0.5
102 | C22G G41C | 0.814
103 | C22G G41C A65U | ≤ 0.5
104 | C22G G44A | 0.846
105 | C22G G44C U47C A70C | ≤ 0.5
106 | C22G G48A | 0.988
107 | C22G G50C C55G | ≤ 0.5
108 | C22G G52C C66U G68A | ≤ 0.5
109 | C22G G58C C61A A69U | ≤ 0.5
110 | C22G G58C C66A | ≤ 0.5
111 | C22G G58U | 1.05
112 | C22G G63A C66U | 0.593
113 | C22G G63C | 0.623
114 | C22G G67A | 0.819
115 | C22G G67C A69C | ≤ 0.5
116 | C22G U26A C30A A42U | 0.692
117 | C22G U26C C33U A37U A40C | ≤ 0.5
118 | C22G U26C U32A G48A | ≤ 0.5
119 | C22G U26G G44A C55G G63C | ≤ 0.5
120 | C22G U28A A36U | 0.631

Row | Variant | yeast fitness
121 | C22G U28A A37C A42C C46A | ≤ 0.5
122 | C22G U28A C31G | ≤ 0.5
123 | C22G U28A C31G A45G C55A G68C | ≤ 0.5
124 | C22G U28A C31G C55A | ≤ 0.5
125 | C22G U28A G67C | ≤ 0.5
126 | C22G U28C | 0.853
127 | C22G U32A C60A A69C | 0.619
128 | C22G U32C A37G | 0.559
129 | C22G U32C A69U | 0.705
130 | C22G U32C U47C U53G | ≤ 0.5
131 | C22G U35A | 0.614
132 | C22G U35G | 0.62
133 | C22G U35G A40C | ≤ 0.5
134 | C22G U47A G67A | ≤ 0.5
135 | C22G U47C A70U | 0.722
136 | C22G U47C U53G | 0.551
137 | C22G U53A G68C | ≤ 0.5
138 | C22G U53C A65C | 0.558
139 | C22G U59A A69G | ≤ 0.5
140 | C22G U59A C66A | 0.554
141 | C22G U64C | 0.856
142 | C22G U64C G68C | 0.623
143 | C22U | 0.908
144 | C22U A36C | 0.616

Row | Variant | yeast fitness
145 | C22U A36C A37G A65G | ≤ 0.5
146 | C22U A36C C60G | ≤ 0.5
147 | C22U A36C U54C A57U | ≤ 0.5
148 | C22U A36U | 0.591
149 | C22U A36U C62G G63A | ≤ 0.5
150 | C22U A36U G56A C66U | ≤ 0.5
151 | C22U A37C | 0.593
152 | C22U A37C A40G G52A U53A | ≤ 0.5
153 | C22U A37C G41C | ≤ 0.5
154 | C22U A37C G52C C62U | ≤ 0.5
155 | C22U A37G A45U | 0.547
156 | C22U A37G A45U G52A C62G A70U | ≤ 0.5
157 | C22U A37G A45U G52A U54C | ≤ 0.5
158 | C22U A37G G48C C55U | 0.64
159 | C22U A37U | 0.694
160 | C22U A37U C49A C62U | 0.598
161 | C22U A37U G58A A69C | ≤ 0.5
162 | C22U A37U U53G | ≤ 0.5
163 | C22U A40G A43U C46G C49G | ≤ 0.5
164 | C22U A40G C46U G63A | ≤ 0.5
165 | C22U A40G C61U A70U | 0.547
166 | C22U A40G G63C | 0.531
167 | C22U A40U G48A | ≤ 0.5
